# ChEMBL document CHEMBL1153146, “Novel potent apoA-I peptide mimetics that stimulate cholesterol efflux and pre-beta particle formation in vitro” (Bioorg Med Chem Lett, 2010)
# Non-standard residues stand in square brackets, D forms with d. Residues, ends and D or L forms follow the SMILES beside them. Gla = N[C@@H](CC(C(=O)O)C(=O)O)C(=O)O; Aib = CC(C)(N)C(=O)O
# What was measured:
# [1] = test system: RAW264.7; assay: Cytotoxicity against mouse RAW264.7 cells after 24 hrs by MTT assay; assay type: cell-based; conditions: RAW264.7, 24 h
# Summary of the method: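 RAW macrophage cytotoxicity examined at peptide concentrations up to 160 µM.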
# [2] = Toxicity in human RBC assessed as hemolysis; assay type: cell-based, Erythrocyte; conditions: red blood cells (RBC)
# Summary of the method: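 Red blood cell lysis assay; cytotoxicity reported as IC50 in µM.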
# [3] = test system: RAW264.7; assay: Induction of [3H]cholesterol efflux in mouse RAW264.7 cells after 24 hrs by scintillation counting; assay type: functional, cell-based
# Summary of the method: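 Cholesterol efflux from RAW macrophages; EC50 reported in µM as the mean of three experiments.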
# [4] = Mus musculus, RAW264.7, read-out: EC50
"EC50 [3, 4] [µM]",EC50 ([3]; raw264.7),SMILES,IC50 [1] [µM],IC50 [2] [µM]
46,,C=CCCC[C@@H](NC(=O)[C@H](CCC(=O)O)NC(=O)[C@H](CC(N)=O)NC(=O)[C@H](CC(C)C)NC(=O)[C@@H](CCCC=C)NC(=O)[C@H](CCC(=O)O)NC(=O)[C@H](CCCNC(=N)N)NC(=O)[C@H](Cc1ccccc1)NC(=O)[C@H](CCC(=O)O)NC(=O)[C@H](CC(=O)O)NC(=O)[C@H](CC(C)C)NC(=O)[C@@H](NC(=O)[C@@H]1CCCN1)C(C)C)C(=O)N[C@@H](CC(C)C)C(=O)N[C@@H](CCC(=O)O)C(=O)N[C@@H](C)C(=O)N[C@@H](CC(C)C)C(=O)N[C@@H](CCCCN)C(=O)N[C@@H](CCC(N)=O)C(=O)N[C@@H](CCCCN)C(=O)N[C@@H](CC(C)C)C(=O)N[C@@H](CCCCN)C(=O)O,> 160,> 160
10,,CC(C)C[C@H](NC(=O)[C@H](C)NC(=O)[C@H](CCC(=O)O)NC(=O)[C@H](CC(C)C)NC(=O)[C@H]1CCC/C=C\CCC[C@@H](NC(=O)[C@H](CCC(=O)O)NC(=O)[C@H](CCCNC(=N)N)NC(=O)[C@H](Cc2ccccc2)NC(=O)[C@H](CCC(=O)O)NC(=O)[C@H](CC(=O)O)NC(=O)[C@H](CC(C)C)NC(=O)[C@@H](NC(=O)[C@@H]2CCCN2)C(C)C)C(=O)N[C@@H](CC(C)C)C(=O)N[C@@H](CC(N)=O)C(=O)N[C@@H](CCC(=O)O)C(=O)N1)C(=O)N[C@@H](CCCCN)C(=O)N[C@@H](CCC(N)=O)C(=O)N[C@@H](CCCCN)C(=O)N[C@@H](CC(C)C)C(=O)N[C@@H](CCCCN)C(=O)O,> 160,> 160
1.3,,C=CCCCCC[C@H](NC(=O)[C@H](CCC(=O)O)NC(=O)[C@H](CC(=O)O)NC(=O)[C@H](CC(C)C)NC(=O)[C@@H](NC(=O)[C@@H]1CCCN1)C(C)C)C(=O)N[C@@H](CCCNC(=N)N)C(=O)N[C@@H](CCC(=O)O)C(=O)N[C@@H](CCCCN)C(=O)N[C@@H](CC(C)C)C(=O)N[C@@H](CC(N)=O)C(=O)N[C@H](CCC(=O)O)C(=O)N[C@@H](CCCCC=C)C(=O)N[C@H](CC(C)C)C(=O)N[C@H](CCC(=O)O)C(=O)N[C@H](C)C(=O)N[C@H](CC(C)C)C(=O)N[C@H](CCCCN)C(=O)N[C@H](CCC(N)=O)C(=O)N[C@H](CCCCN)C(=O)N[C@H](CC(C)C)C(=O)N[C@H](CCCCN)C(=O)O,> 160,> 160
,Not Active,CC(C)C[C@H](NC(=O)[C@H](C)NC(=O)[C@H](CCC(=O)O)NC(=O)[C@H](CC(C)C)NC(=O)[C@@H]1CCC/C=C\CCC[C@@H](NC(=O)[C@H](CCC(=O)O)NC(=O)[C@H](CCCNC(=N)N)NC(=O)[C@H](Cc2ccccc2)NC(=O)[C@H](CCC(=O)O)NC(=O)[C@H](CC(=O)O)NC(=O)[C@H](CC(C)C)NC(=O)[C@@H](NC(=O)[C@@H]2CCCN2)C(C)C)C(=O)N[C@@H](CC(C)C)C(=O)N[C@@H](CC(N)=O)C(=O)N[C@@H](CCC(=O)O)C(=O)N1)C(=O)N[C@@H](CCCCN)C(=O)N[C@@H](CCC(N)=O)C(=O)N[C@@H](CCCCN)C(=O)N[C@@H](CC(C)C)C(=O)N[C@@H](CCCCN)C(=O)O,> 160,> 160
234,,CC(C)C[C@H](NC(=O)[C@H](C)NC(=O)[C@H](CCC(=O)O)NC(=O)[C@H](CC(N)=O)NC(=O)[C@H](CC(C)C)NC(=O)[C@H](CCCCN)NC(=O)[C@H](CCC(=O)O)NC(=O)[C@H](CCCNC(=N)N)NC(=O)[C@H](Cc1ccccc1)NC(=O)[C@H](CCC(=O)O)NC(=O)[C@H](CC(=O)O)NC(=O)[C@H](CC(C)C)NC(=O)[C@@H](NC(=O)[C@@H]1CCCN1)C(C)C)C(=O)N[C@@H](CC(C(=O)O)C(=O)O)C(=O)N[C@@H](C)C(=O)N[C@@H](CC(C)C)C(=O)N[C@@H](CCCCN)C(=O)N[C@@H](CCC(N)=O)C(=O)N[C@@H](CCCCN)C(=O)N[C@@H](CC(C)C)C(=O)N[C@@H](CCCCN)C(=O)O (H-PVLDEFREKLNEAL[Gla]ALKQKLK-OH),> 160,75
23,,CC(C)C[C@H](NC(=O)[C@H](CCCCN)NC(=O)[C@H](CCC(N)=O)NC(=O)[C@H](CCCCN)NC(=O)[C@H](CC(C)C)NC(=O)C(C)(C)NC(=O)[C@H](CCC(=O)O)NC(=O)[C@H](CC(C)C)NC(=O)C(C)(C)NC(=O)[C@H](CCC(=O)O)NC(=O)[C@H](CC(N)=O)NC(=O)[C@H](CC(C)C)NC(=O)[C@H](CCCCN)NC(=O)[C@H](CCC(=O)O)NC(=O)[C@H](CCCNC(=N)N)NC(=O)[C@H](Cc1ccccc1)NC(=O)[C@H](CCC(=O)O)NC(=O)[C@H](CC(=O)O)NC(=O)[C@H](CC(C)C)NC(=O)[C@@H](NC(=O)[C@@H]1CCCN1)C(C)C)C(=O)N[C@@H](CCCCN)C(=O)O (H-PVLDEFREKLNE[Aib]LE[Aib]LKQKLK-OH),> 160,> 160
41,,CC(C)C[C@H](NC(=O)[C@H](C)NC(=O)[C@H](CC(C(=O)O)C(=O)O)NC(=O)[C@H](CC(C)C)NC(=O)C(C)(C)NC(=O)[C@H](CCC(=O)O)NC(=O)[C@H](CC(N)=O)NC(=O)[C@H](CC(C)C)NC(=O)[C@H](CCCCN)NC(=O)[C@H](CCC(=O)O)NC(=O)[C@H](CCCNC(=N)N)NC(=O)[C@H](Cc1ccccc1)NC(=O)[C@H](CCC(=O)O)NC(=O)[C@H](CC(=O)O)NC(=O)[C@H](CC(C)C)NC(=O)[C@@H](NC(=O)[C@@H]1CCCN1)C(C)C)C(=O)N[C@@H](CCCCN)C(=O)N[C@@H](CCC(N)=O)C(=O)N[C@@H](CCCCN)C(=O)N[C@@H](CC(C)C)C(=O)N[C@@H](CCCCN)C(=O)O (H-PVLDEFREKLNE[Aib]L[Gla]ALKQKLK-OH),> 160,75
142,,CC(C)C[C@H](NC(=O)[C@H](C)NC(=O)[C@H](CCC(=O)O)NC(=O)[C@H](CC(N)=O)NC(=O)[C@H](CC(C)C)NC(=O)[C@H](CCCCN)NC(=O)[C@H](CC(C(=O)O)C(=O)O)NC(=O)[C@H](CCCNC(=N)N)NC(=O)[C@H](Cc1ccccc1)NC(=O)[C@H](CCC(=O)O)NC(=O)[C@H](CC(=O)O)NC(=O)[C@H](CC(C)C)NC(=O)[C@@H](NC(=O)[C@@H]1CCCN1)C(C)C)C(=O)N[C@@H](CCC(=O)O)C(=O)N[C@@H](C)C(=O)N[C@@H](CC(C)C)C(=O)N[C@@H](CCCCN)C(=O)N[C@@H](CCC(N)=O)C(=O)N[C@@H](CCCCN)C(=O)N[C@@H](CC(C)C)C(=O)N[C@@H](CCCCN)C(=O)O (H-PVLDEFR[Gla]KLNEALEALKQKLK-OH),> 160,40
44,,CC(C)C[C@H](NC(=O)[C@H](C)NC(=O)[C@H](CCC(=O)O)NC(=O)[C@H](CC(C)C)NC(=O)C(C)(C)NC(=O)[C@H](CCC(=O)O)NC(=O)[C@H](CC(N)=O)NC(=O)[C@H](CC(C)C)NC(=O)[C@H](CCCCN)NC(=O)[C@H](CC(C(=O)O)C(=O)O)NC(=O)[C@H](CCCNC(=N)N)NC(=O)[C@H](Cc1ccccc1)NC(=O)[C@H](CCC(=O)O)NC(=O)[C@H](CC(=O)O)NC(=O)[C@H](CC(C)C)NC(=O)[C@@H](NC(=O)[C@@H]1CCCN1)C(C)C)C(=O)N[C@@H](CCCCN)C(=O)N[C@@H](CCC(N)=O)C(=O)N[C@@H](CCCCN)C(=O)N[C@@H](CC(C)C)C(=O)N[C@@H](CCCCN)C(=O)O (H-PVLDEFR[Gla]KLNE[Aib]LEALKQKLK-OH),> 160,75
